Results: ChEMBL document CHEMBL1132613 (J Med Chem, 1999)

Key:
[1] = biological target: T1, 5-hydroxytryptamine receptor 1A (Rattus norvegicus, UniProt P19327); experiment: Compound was tested for the displacement of [3H]-8-OH- DPAT from rat brain 5-hydroxytryptamine 1A receptor
T1 sequence (P19327 whole entry): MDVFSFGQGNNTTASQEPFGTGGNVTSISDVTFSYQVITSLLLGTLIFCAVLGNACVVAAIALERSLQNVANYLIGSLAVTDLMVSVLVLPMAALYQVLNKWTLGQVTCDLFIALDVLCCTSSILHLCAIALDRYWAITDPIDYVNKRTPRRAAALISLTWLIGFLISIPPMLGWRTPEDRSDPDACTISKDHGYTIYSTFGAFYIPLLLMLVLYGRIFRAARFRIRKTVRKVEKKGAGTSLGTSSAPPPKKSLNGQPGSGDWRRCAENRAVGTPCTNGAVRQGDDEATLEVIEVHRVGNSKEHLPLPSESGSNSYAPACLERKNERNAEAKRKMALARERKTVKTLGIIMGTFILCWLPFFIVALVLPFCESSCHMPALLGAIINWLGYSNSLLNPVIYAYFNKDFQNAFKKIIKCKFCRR
Summary of the method: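 Pooled rat hippocampal membranes were preincubated at 37 °C. Buffer was 50 mM Tris HCl pH 7.4 with 0.5 mM Na2EDTA, 10 mM MgCl2, 0.1% Na ascorbate and pargyline. 200–400 μg protein was incubated with [3H]-8-OH-DPAT for 15 min at 37 °C, then GF/C filtered and scintillation counted. Nonspecific binding was defined with 10 μM 5-HT. Triplicate tubes.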

Rattus norvegicus [2] = experiment: Drug Discrimination in […] trained rats at 0.5 mg/kg dose; type: functional
Summary of the method: (§1)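 Male Sprague–Dawley rats (200–220 g) in a two-lever, FR50 food-reinforced task. Rats were trained to discriminate saline from LSD tartrate (0.08 mg/kg), DOI HCl (0.4 mg/kg) or LY293284 (0.025 mg/kg) in 15-min sessions. %SDL is the share of rats making over 80% of presses on the drug lever. %D is the share failing to make 50 presses within 15 min. ED50 by Litchfield–Wilcoxon log-probit.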

Rattus norvegicus [3] = experiment: Drug Discrimination in […] trained rats at 1.0 mg/kg dose; type: functional; summary of the method: as §1
Rattus norvegicus [4] = experiment: Drug Discrimination in […] trained rats at 2.0 mg/kg dose; type: functional; summary of the method: as §1
Rattus norvegicus [5] = experiment: Drug Discrimination in […] trained rats at 4.0 mg/kg dose; type: functional; summary of the method: as §1
Rattus norvegicus [6] = experiment: Drug Discrimination in […] trained rats at 8.0 mg/kg dose; type: functional; summary of the method: as §1
Rattus norvegicus [7] = experiment: Percentage of animals failing to emit 50 lever presses within 15 min in rats at 2.0 mg/kg dose; type: functional
Summary of the method: (§2)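 Two-lever drug discrimination in male Sprague–Dawley rats (200–220 g at start), trained against saline on LSD tartrate (0.08 mg/kg), DOI HCl (0.4 mg/kg) or LY293284 (0.025 mg/kg). FR50 food-pellet reinforcement, levers counterbalanced, 15-min sessions at 22–24 °C. %D is the share of tested rats not completing 50 lever presses within 15 min.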

Rattus norvegicus [8] = experiment: Percentage of animals failing to emit 50 lever presses within 15 min in rats at 4.0 mg/kg dose; type: functional; summary of the method: as §2
Rattus norvegicus [9] = experiment: Percentage of animals failing to emit 50 lever presses within 15 min in rats at 8.0 mg/kg dose; type: functional; summary of the method: as §2
Rattus norvegicus [10] = experiment: Percentage of animals failing to emit 50 lever presses within 15 min in rats at 1.0 mg/kg dose; type: functional; summary of the method: as §2
Rattus norvegicus [11] = experiment: Percentage of animals emitting >80% of lever presses in rats at 1.0 mg/kg dose; type: functional; summary of the method: as §1
Rattus norvegicus [12] = experiment: Percentage of animals emitting >80% of lever presses in rats at 2.0 mg/kg dose; type: functional; summary of the method: as §1
Rattus norvegicus [13] = experiment: Percentage of animals emitting >80% of lever presses in rats at 4.0 mg/kg dose; type: functional; summary of the method: as §1
Rattus norvegicus [14] = experiment: Percentage of animals emitting >80% of lever presses in rats at 8.0 mg/kg dose; type: functional; summary of the method: as §1
[15] = biological target: 5-hydroxytryptamine receptor 2A (Homo sapiens, UniProt P28223)
Chain of 5-hydroxytryptamine receptor 2A (P28223 whole entry): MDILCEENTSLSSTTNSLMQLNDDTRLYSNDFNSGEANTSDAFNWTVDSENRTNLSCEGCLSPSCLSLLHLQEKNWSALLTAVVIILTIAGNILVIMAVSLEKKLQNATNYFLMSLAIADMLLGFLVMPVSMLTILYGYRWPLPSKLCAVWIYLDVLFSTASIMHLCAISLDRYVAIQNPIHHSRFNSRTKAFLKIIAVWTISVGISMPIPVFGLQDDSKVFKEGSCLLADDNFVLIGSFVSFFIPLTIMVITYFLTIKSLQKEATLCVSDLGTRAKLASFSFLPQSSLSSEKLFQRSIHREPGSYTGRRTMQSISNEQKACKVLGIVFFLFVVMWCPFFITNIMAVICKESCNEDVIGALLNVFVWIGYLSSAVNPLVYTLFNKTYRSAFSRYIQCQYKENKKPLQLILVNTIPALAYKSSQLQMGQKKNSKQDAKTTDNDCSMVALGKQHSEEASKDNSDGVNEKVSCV

## CN(C)CCc1c[nH]c2ccccc12
[1]
  Ki: 259 nM
Rattus norvegicus [2]
  D: 0%
  SDL: 0%
Rattus norvegicus [3]
  D: 11%
  SDL: 20%
Rattus norvegicus [4]
  D: 20%
  SDL: 37.5%
Rattus norvegicus [5]
  D: 20%
  SDL: 62.5%
Rattus norvegicus [6]
  D: 80%
  SDL: 100%
Rattus norvegicus [7]
  D: 18%
Rattus norvegicus [8]
  D: 23%
Rattus norvegicus [9]
  D: 37%
Rattus norvegicus [10]
  D: 0%
Rattus norvegicus [11]
  SDL: 37%
Rattus norvegicus [12]
  SDL: 22%
Rattus norvegicus [13]
  SDL: 40%
Rattus norvegicus [14]
  SDL: 83%
[15]
  Ki: 65 nM
